{"source": "ChEMBL document CHEMBL5661981", "about": "(PLoS One, 2011)", "key": {"[1]": {"system": "Mus musculus", "assay": "Antitumor activity against FVB-2/Nneu transgenic mouse breast cancer model assessed as reduction in tumor growth at 25 to 100 mg/kg, po administered twice daily for 21 days", "assay_type": "functional, organism-based", "settings": "dose 25-100 mg/kg, time 21.0 day"}, "[2]": {"assay": "Toxicity in FVB-2/Nneu transgenic mouse breast cancer model assessed as decrease in body weight at 25 to 100 mg/kg, po administered twice daily for 21 days relative to control", "assay_type": "organism-based", "set-up": "scale not given: the % may be the effect or the level left", "settings": "in vivo, 504 h, dose 25-100 mg/kg, time 21 day"}, "[3]": {"system": "Mus musculus", "assay": "In vivo inhibition of EGFR phosphorylation in human SK-OV-3 cells over expressing ErbB2 xenografted in nude mouse at 100 mg/kg, po measured after 2 to 24 hrs by Western blot analysis", "assay_type": "functional, organism-based", "settings": "time lower 2.0 hrs, time upper […]", "in_short": "(§1)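 Nude mice bearing established SK-OV-3 tumors (~200 mm3) given a single 100 mg/kg dose; tumor extracts collected at indicated times and EGFR and ErbB2 phosphorylation assessed by immunoblotting.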"}, "[4]": {"system": "SK-OV-3", "assay": "Antiproliferative activity against human SK-OV-3 cells transfected with EGFR siRNA assessed as reduction in cell viability at 1.25 to 6.25 uM after 72 hrs by SRB assay", "assay_type": "functional, cell-based", "settings": "dose 1.25-6.25 µM", "in_short": "(§2)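 SK-OV-3 cells transfected with siRNA (final 50 nmol/L; one ErbB2 pair, two independent EGFR pairs, plus control siRNA) using oligofectamine; drug added 48 h after transfection, growth measured by SRB. Three independent experiments; significance by t test.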"}, "[5]": {"system": "NCI-H23", "assay": "Antiproliferative activity against human NCI-H23 cells assessed as reduction in cell viability after 72 hrs by SRB assay", "assay_type": "functional, cell-based", "settings": "NCI-H23, 72 h", "in_short": "(§3)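 Cell lines from ATCC; exposed to indicated concentrations for 72 h and growth read by sulforhodamine B (SRB) assay; IC50 values derived.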"}, "[6]": {"system": "Epidermal growth factor receptor (Homo sapiens), P00533 [L858R,T790M]", "sequence (P00533 whole entry T790M/L858R, looked up)": "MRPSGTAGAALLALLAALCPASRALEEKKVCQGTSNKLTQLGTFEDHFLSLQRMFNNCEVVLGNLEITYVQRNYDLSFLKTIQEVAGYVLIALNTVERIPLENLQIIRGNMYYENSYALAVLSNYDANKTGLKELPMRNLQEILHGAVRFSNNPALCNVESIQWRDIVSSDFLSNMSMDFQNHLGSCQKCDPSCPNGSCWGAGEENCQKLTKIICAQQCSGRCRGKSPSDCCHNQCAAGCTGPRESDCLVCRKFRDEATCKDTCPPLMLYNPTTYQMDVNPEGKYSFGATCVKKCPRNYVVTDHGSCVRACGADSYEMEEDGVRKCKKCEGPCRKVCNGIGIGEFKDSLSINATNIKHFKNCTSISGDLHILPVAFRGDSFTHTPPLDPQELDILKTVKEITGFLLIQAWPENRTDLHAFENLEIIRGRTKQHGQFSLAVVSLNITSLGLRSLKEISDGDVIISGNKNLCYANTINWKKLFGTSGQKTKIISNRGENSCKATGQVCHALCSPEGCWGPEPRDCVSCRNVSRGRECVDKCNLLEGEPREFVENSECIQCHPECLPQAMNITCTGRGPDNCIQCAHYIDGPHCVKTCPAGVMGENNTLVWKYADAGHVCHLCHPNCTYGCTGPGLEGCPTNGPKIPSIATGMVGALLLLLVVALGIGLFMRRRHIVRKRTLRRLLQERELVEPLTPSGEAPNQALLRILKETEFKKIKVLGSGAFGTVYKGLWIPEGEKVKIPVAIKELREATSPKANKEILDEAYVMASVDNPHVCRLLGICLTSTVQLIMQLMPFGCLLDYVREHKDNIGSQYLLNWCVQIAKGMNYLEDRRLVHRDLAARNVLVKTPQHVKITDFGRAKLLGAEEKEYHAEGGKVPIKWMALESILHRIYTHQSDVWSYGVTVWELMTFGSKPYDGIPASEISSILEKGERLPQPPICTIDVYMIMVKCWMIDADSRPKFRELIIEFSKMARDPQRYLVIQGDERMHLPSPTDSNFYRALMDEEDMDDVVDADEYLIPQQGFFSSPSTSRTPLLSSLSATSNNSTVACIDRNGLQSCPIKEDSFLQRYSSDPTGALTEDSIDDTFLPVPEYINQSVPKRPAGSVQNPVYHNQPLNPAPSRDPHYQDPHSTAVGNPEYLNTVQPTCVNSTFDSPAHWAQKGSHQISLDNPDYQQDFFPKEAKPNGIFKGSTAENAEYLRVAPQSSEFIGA", "settings": "NCI-H1975, dose 10-100 nM, time 4.25 hrs"}, "[7]": {"system": "A549", "assay": "Antiproliferative activity against human A549 cells assessed as reduction in cell viability after 72 hrs by SRB assay", "assay_type": "functional, cell-based", "settings": "A549, 72 h", "in_short": "as §3"}, "[8]": {"system": "SK-OV-3", "assay": "Antiproliferative activity against human SK-OV-3 cells transfected with ErbB2 siRNA assessed as reduction in cell viability at 1.25 to 6.25 uM after 72 hrs by SRB assay", "assay_type": "functional, cell-based", "settings": "dose 1.25-6.25 µM", "in_short": "as §2"}, "[9]": {"system": "MDA-MB-468", "assay": "Antiproliferative activity against human MDA-MB-468 cells assessed as reduction in cell viability after 72 hrs by SRB assay", "assay_type": "functional, cell-based", "settings": "MDA-MB-468, 72 h", "in_short": "as §3"}, "[10]": {"system": "SK-OV-3", "assay": "Antitumor activity against human SK-OV-3 cells over expressing ErbB2 xenografted in nude mouse assessed as reduction in growth at 25 to 100 mg/kg, po administered twice daily for 7 days relative to control", "assay_type": "functional", "set-up": "scale not given: the % may be the effect or the level left", "settings": "dose 25-100 mg/kg, time 7 day"}, "[11]": {"system": "NCI-H1975", "assay": "Antiproliferative activity against human NCI-H1975 cells harboring EGFR T790M/L858R double mutant assessed as reduction in cell viability after 72 hrs by SRB assay", "assay_type": "functional, cell-based", "settings": "dose 0.19-6.25 µM", "in_short": "as §3"}, "[12]": {"system": "Epidermal growth factor receptor (Homo sapiens), P00533 [L858R,T790M]", "settings": "NIH3T3, dose 1-100 nM, time 6.0 hrs"}, "[13]": {"system": "HO-8910", "assay": "Antitumor activity against human HO-8910 cells xenografted in nude mouse assessed as reduction in growth at 25 to 100 mg/kg, po administered twice daily for 21 days", "assay_type": "functional, organism-based", "settings": "dose 25-100 mg/kg, time 21.0 day"}, "[14]": {"system": "Mus musculus", "assay": "In vivo inhibition of ErbB2 phosphorylation in human SK-OV-3 cells over expressing ErbB2 xenografted in nude mouse at 100 mg/kg, po measured after 2 to 24 hrs by Western blot analysis", "assay_type": "functional, organism-based", "settings": "time lower 2.0 hrs, time upper […]", "in_short": "as §1"}, "[15]": {"assay": "Toxicity in nude mouse xenografted with human SK-OV-3 cells over expressing ErbB2 assessed as effect on body weight at 25 to 100 mg/kg, po administered twice daily for 28 days", "assay_type": "organism-based", "settings": "in vivo, 672 h, dose 25-100 mg/kg, time 28 day"}, "[16]": {"system": "Calu-3", "assay": "Antitumor activity against human Calu-3 cells over expressing ErbB2 xenografted in nude mouse assessed as reduction in growth at 25 to 100 mg/kg, po administered twice daily for 21 days", "assay_type": "functional, organism-based", "settings": "dose 25-100 mg/kg, time 21.0 day"}, "[17]": {"system": "A549", "assay": "Antitumor activity against human A549 cells xenografted in nude mouse assessed as reduction in growth at 25 to 100 mg/kg, po administered twice daily for 32 days", "assay_type": "functional, organism-based", "settings": "dose 25-100 mg/kg, time 32.0 day"}, "[18]": {"system": "SK-OV-3", "assay": "Antitumor activity against human SK-OV-3 cells over expressing ErbB2 xenografted in nude mouse assessed as reduction in growth at 25 to 100 mg/kg, po administered twice daily for 28 days", "assay_type": "functional, organism-based", "settings": "dose 25-100 mg/kg, time 28.0 day"}, "[19]": {"system": "A549", "assay": "Antiproliferative activity against human A549 cells assessed as decrease in number of colony formation at 0.1 to 5 uM after 1 to 2 weeks by microscope analysis", "assay_type": "functional, cell-based", "settings": "dose 0.1-5 µM, time 1-2 weeks", "in_short": "(§4)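 Cells at 8000/mL exposed to drug in 1 mL 0.3% basal medium Eagle's agar with 10% FBS; kept 2 weeks at 37°C, 5% CO2. Average colony number counted and colonies photographed; mean of triplicate samples, SE bars, Student's test.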"}, "[20]": {"system": "NIH3T3", "assay": "Antiproliferative activity against mouse NIH3T3 cells harboring EGFR T790M/L858R double mutant assessed as reduction in cell viability after 72 hrs by SRB assay", "assay_type": "functional, cell-based", "settings": "dose 0.19-6.25 µM", "in_short": "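Parental NIH3T3 and laboratory-built NIH3T3 overexpressing EGFR T790M/L858R treated with indicated concentrations for 72 h; viability by sulforhodamine B; IC50 from three independent experiments.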"}, "[21]": {"system": "Epidermal growth factor receptor (Homo sapiens), P00533 [L858R,T790M]", "settings": "NCI-H1975, dose 10-100 nM, time 4.25 hrs", "remark": "listed apart in the source"}, "[22]": {"system": "Epidermal growth factor receptor (Homo sapiens), P00533 [L858R,T790M]", "settings": "NCI-H1975, dose 10-100 nM, time 4.25 hrs", "remark": "listed apart in the source"}, "[23]": {"system": "Mus musculus", "assay": "Antitumor activity against FVB-2/Nneu transgenic mouse breast cancer model assessed as reduction in tumor growth at 25 to 100 mg/kg, po administered twice daily for 11 days relative to control", "assay_type": "functional", "set-up": "scale not given: the % may be the effect or the level left", "settings": "dose 25-100 mg/kg, time 11 day"}, "[24]": {"system": "SK-OV-3", "assay": "Antiproliferative activity against human SK-OV-3 cells assessed as decrease in number of colony formation at 0.1 to 5 uM after 1 to 2 weeks by microscope analysis", "assay_type": "functional, cell-based", "settings": "dose 0.1-5 µM, time 1-2 weeks", "in_short": "as §4"}, "[25]": {"system": "SK-OV-3", "assay": "Antiproliferative activity against human SK-OV-3 cells assessed as reduction in cell viability after 72 hrs by SRB assay", "assay_type": "functional, cell-based", "settings": "SK-OV-3, 72 h", "in_short": "as §3"}, "[26]": {"system": "SK-OV-3", "assay": "Antitumor activity against human SK-OV-3 cells over expressing ErbB2 xenografted in nude mouse assessed as reduction in growth at 50 mg/kg, po administered twice daily for 28 days", "assay_type": "functional, organism-based", "settings": "time 28.0 day"}, "[27]": {"system": "Calu-3", "assay": "Antitumor activity against human Calu-3 cells over expressing ErbB2 xenografted in nude mouse assessed as reduction in growth at 50 mg/kg, po administered twice daily for 28 days", "assay_type": "functional, organism-based", "settings": "time 28.0 day"}}, "note": "Activity calls are given as the source filed them. The rule behind the calls is not given here.", "data": [{"compound": "C=CC(=O)Nc1ccc2ncnc(Nc3ccc(OCc4cccc(F)c4)c(Cl)c3)c2c1", "note": "[ALLITINIB]", "values": [{"measurement": "Activity", "setting": "[1]", "value": "Active"}, {"measurement": "Activity", "setting": "[2]", "value": "< 20", "unit": "%"}, {"measurement": "inhibition", "setting": "[3]", "value": "Active"}, {"measurement": "Activity", "setting": "[4]", "value": "Active"}, {"measurement": "IC50", "setting": "[5]", "value": 6.2, "unit": "µM"}, {"measurement": "inhibition", "setting": "[6]", "value": "Dose-Dependent Effect"}, {"measurement": "IC50", "setting": "[7]", "value": 6.2, "unit": "µM"}, {"measurement": "Activity", "setting": "[8]", "value": "inactive"}, {"measurement": "IC50", "setting": "[9]", "value": 6.2, "unit": "µM"}, {"measurement": "Activity", "setting": "[10]", "value": "~100", "unit": "%"}, {"measurement": "inhibition", "setting": "[11]", "value": "Dose-Dependent Effect"}, {"measurement": "inhibition", "setting": "[12]", "value": "Active"}, {"measurement": "Activity", "setting": "[13]", "value": "Active"}, {"measurement": "inhibition", "setting": "[14]", "value": "Active"}, {"measurement": "Activity", "setting": "[15]", "value": "Non-Toxic"}, {"measurement": "Activity", "setting": "[16]", "value": "Active"}, {"measurement": "Activity", "setting": "[17]", "value": "Active"}, {"measurement": "Activity", "setting": "[18]", "value": "Active"}, {"measurement": "Activity", "setting": "[19]", "value": "Active"}, {"measurement": "Activity", "setting": "[20]", "value": "Dose-Dependent Effect"}, {"measurement": "inhibition", "setting": "[21]", "value": "Dose-Dependent Effect"}, {"measurement": "inhibition", "setting": "[22]", "value": "Dose-Dependent Effect"}, {"measurement": "Activity", "setting": "[23]", "value": "~100", "unit": "%"}, {"measurement": "Activity", "setting": "[24]", "value": "Active"}, {"measurement": "IC50", "setting": "[25]", "value": 6.2, "unit": "µM"}]}, {"compound": "CS(=O)(=O)CCNCc1ccc(-c2ccc3ncnc(Nc4ccc(OCc5cccc(F)c5)c(Cl)c4)c3c2)o1", "values": [{"measurement": "Activity", "setting": "[26]", "value": "Active"}, {"measurement": "Activity", "setting": "[27]", "value": "Active"}]}]}
